# Laboratory results as given in ChEMBL document CHEMBL5625181, “Exploring the 1,3-benzoxazine chemotype for cannabinoid receptor 2 as a promising anti-cancer therapeutic” (Eur J Med Chem, 2023).
# Activity calls are given as the source filed them. No cut-off for these calls is given here.
# Legend:
# [1] = molecular target: T1, Cannabinoid receptor 2 (Homo sapiens, UniProt P34972); assay: Agonist activity at human recombinant Cannabinoid receptor 2 by GTPgammaS binding assay; type: functional
# Outline: (§1)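 [35S]GTPγS filtration assay. Membranes (5 µg CB2 or 10 µg/well CB1), permeabilized with equal mass of saponin, preincubated 20 min at room temperature with compound (0-100 μM) in 20 mM HEPES, 100 mM NaCl, 10 mM MgCl2, 10 µM GDP, pH 7.4. Then 0.3 nM [35S]GTPγS for 30 min at 37 °C. Quintuplicate, ≥3 experiments. pEC50 from non-linear fit.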
# [2] = molecular target: Cannabinoid receptor 1 (Homo sapiens, UniProt P21554); assay: Agonist activity at human recombinant Cannabinoid receptor 1 by GTPgammaS binding assay; type: functional; outline: as §1
# [3] = tested on: BT-549; assay: Antiproliferative activity against human BT-549 cells assessed as inhibition in cell proliferation at 1 to 10 uM incubated after 24 hrs by MTT assay; type: functional, cell-based; details: dose 1-10 µM
# Outline: (§2)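 Cells seeded at 1.5 x 10^4/well and incubated overnight; sub-confluent cells treated at 37 °C for 24, 48 or 72 h. MTT added (final 1 mg/mL), 3 h at 37°C in the dark, formazan dissolved in DMSO, read at 590 nm. Expressed as % of vehicle; mean ± SEM of three experiments, each at least in quintuplicate.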
# [4] = tested on: BT-549; assay: Antiproliferative activity against human BT-549 cells assessed as inhibition in cell proliferation incubated after 72 hrs by MTT assay; type: functional, cell-based; details: dose 0.1-10 µM; outline: as §2
# [5] = tested on: MDA-MB-231; assay: Antiproliferative activity against human triple negative MDA-MB-231 cells assessed as change in cell proliferation by MTT assay; type: functional, cell-based; outline: as §2
# [6] = tested on: HCC1954; assay: Antiproliferative activity against human HER2-positive HCC1954 cells assessed as change in cell proliferation by MTT assay; type: functional, cell-based; outline: as §2
# [7] = tested on: MCF-10A; assay: Cytotoxicity activity against human MCF-10A cells assessed as change in cell proliferation by MTT assay; type: toxicity, cell-based; outline: as §2
# [8] = tested on: BT-549; assay: Inhibition of colony formation in human BT-549 cells assessed as decrease in number of colonies at 10 uM incubated for 14 days by inverted phase contrast microscope relative to control; type: functional; parameters: scale not given: the % may be the effect or the level left; details: time 14 day
# Outline: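 BT549 seeded at 1 x 10^3 cells/well and grown at 37 °C for at least 14 days with vehicle or compound. Colonies fixed and stained with 6% glutaraldehyde/0.5% crystal violet for 30 min, then counted by inverted phase-contrast microscopy (10x). Expressed as % of vehicle. Three independent experiments, each at least in triplicate.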
# [9] = tested on: BT-549; assay: Antiproliferative activity against human BT-549 cells transfected with CNR2 siRNA assessed as inhibition of cell proliferation at 10 uM incubated after 24 hrs by MTT assay; type: functional, cell-based
# Outline: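 BT549 cells transfected with 50 nM CNR2 siRNA or scramble control by lipofection. After 24 h, treated with vehicle or 10 µM compound for a further 24 h. Viability by MTT (1 mg/mL, 3 h, 37°C, 590 nm).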
# [10] = tested on: BT-549; assay: Antiinflammatory activity in human BT-549 cells assessed as decrease in TNF-alpha level at 10 uM incubated for 48 hrs by ELISA method relative to control; type: functional; parameters: scale not given: the % may be the effect or the level left
# Outline: (§3)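 BT549 cells seeded at 1.5 x 10^4/well and treated after 24 h with vehicle or compound at 37 °C for 48 h. TNF-α and IL-6 in supernatant measured by ELISA at 450 nm against a recombinant cytokine standard curve (0-1000 pg/mL). Expressed as % of vehicle. Three independent experiments, each in triplicate.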
# [11] = tested on: BT-549; assay: Antiinflammatory activity in human BT-549 cells assessed as decrease in IL-6 level at 10 uM incubated for 48 hrs by ELISA method relative to control; type: functional; parameters: scale not given: the % may be the effect or the level left; outline: as §3
# [12] = tested on: BT-549; assay: Antiinflammatory activity in human BT-549 cells transfected with CNR2 siRNA assessed as decrease in TNF-alpha level at 10 uM incubated for 48 hrs by ELISA method; type: functional, cell-based
# Outline: (§4)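 BT549 cells seeded at 1.5 x 10^4 cells/well, transfected with 50 nM CNR2 siRNA or scramble oligo, then treated with vehicle or 10 μM compound at 37 °C for 48 h. TNF-α and IL-6 in supernatant measured by ELISA at 450 nm. Expressed as % of vehicle; mean ± SEM of three experiments in triplicate.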
# [13] = tested on: BT-549; assay: Antiinflammatory activity in human BT-549 cells transfected with CNR2 siRNA assessed as decrease in IL-6 level at 10 uM incubated for 48 hrs by ELISA method; type: functional, cell-based; outline: as §4
# [14] = molecular target: T1, Cannabinoid receptor 2; assay: Agonist activity at human Cannabinoid receptor 2 in BT-549 cells assessed as downregulation in ERK1/2 phosphorylation level at 10 uM by westernblot analysis; type: functional, cell-based; details: filed as agonist, time 5-60 min, TDE = time-dependent effect
# Outline: (§5)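 BT549 cells, untransfected or transfected with scramble oligo or CNR2 siRNA, incubated at 37°C with or without 10 μM compound for the indicated periods. Phospho-ERK1/2 measured by Western blot on whole lysates (20-40 µg/lane, SDS-PAGE, PVDF, enhanced chemiluminescence). Values compared with relative vehicle-treated cells.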
# [15] = molecular target: T1, Cannabinoid receptor 2; assay: Agonist activity at human Cannabinoid receptor 2 in BT-549 cells assessed as downregulation in ERK1/2 phosphorylation level at 10 uM and observed within 5 min by Western blot analysis relative to control; type: functional, cell-based; outline: as §5
# [16] = molecular target: T1, Cannabinoid receptor 2; assay: Agonist activity at human Cannabinoid receptor 2 in BT-549 cells assessed as change in ERK1/2 phosphorylation level at 10 uM and observed after 10 min by westernblot analysis; type: functional, cell-based; outline: as §5
# [17] = molecular target: T1, Cannabinoid receptor 2; assay: Agonist activity at human Cannabinoid receptor 2 in BT-549 cells transfected with CNR2 siRNA assessed as downregulation in ERK1/2 phosphorylation level at 10 uM and observed after 5 mins by Western blot analysis relative to control; type: functional, cell-based; outline: as §5
# [18] = molecular target: T1, Cannabinoid receptor 2; assay: Displacement of [3H]CP55,940 from human CB2 receptor expressed in CHO cells membrane assessed as residual activity at 0.1 uM by scintillation counting analysis relative to control; type: cell membranes
# Outline: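 Membranes (2.5 µg) from CHO cells stably expressing human CB2, in 50 mM Tris-HCl, 5 mM MgCl2, 1 mM CaCl2, 2 mg/mL BSA, pH 7.4. Incubated 30 min at 37 °C with 0.8 nM [3H]CP55,940 and 0.1 µM compound (final). Nonspecific binding with 1 µM unlabelled CP55,940. Filtered on PEI-soaked GF/B filters, scintillation counted. Quintuplicate, ≥3 experiments.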
# T1 sequence (P34972 whole entry): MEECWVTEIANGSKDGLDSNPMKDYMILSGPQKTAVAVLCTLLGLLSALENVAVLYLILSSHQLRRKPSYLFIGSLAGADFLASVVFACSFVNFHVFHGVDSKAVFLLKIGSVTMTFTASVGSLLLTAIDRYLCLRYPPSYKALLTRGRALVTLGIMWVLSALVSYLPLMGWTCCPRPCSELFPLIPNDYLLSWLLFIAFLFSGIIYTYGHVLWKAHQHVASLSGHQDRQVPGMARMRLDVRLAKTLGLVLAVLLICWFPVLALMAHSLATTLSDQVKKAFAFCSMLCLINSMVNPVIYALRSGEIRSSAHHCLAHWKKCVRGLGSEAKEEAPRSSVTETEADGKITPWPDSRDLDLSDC
# Chain of Cannabinoid receptor 1 (P21554 whole entry): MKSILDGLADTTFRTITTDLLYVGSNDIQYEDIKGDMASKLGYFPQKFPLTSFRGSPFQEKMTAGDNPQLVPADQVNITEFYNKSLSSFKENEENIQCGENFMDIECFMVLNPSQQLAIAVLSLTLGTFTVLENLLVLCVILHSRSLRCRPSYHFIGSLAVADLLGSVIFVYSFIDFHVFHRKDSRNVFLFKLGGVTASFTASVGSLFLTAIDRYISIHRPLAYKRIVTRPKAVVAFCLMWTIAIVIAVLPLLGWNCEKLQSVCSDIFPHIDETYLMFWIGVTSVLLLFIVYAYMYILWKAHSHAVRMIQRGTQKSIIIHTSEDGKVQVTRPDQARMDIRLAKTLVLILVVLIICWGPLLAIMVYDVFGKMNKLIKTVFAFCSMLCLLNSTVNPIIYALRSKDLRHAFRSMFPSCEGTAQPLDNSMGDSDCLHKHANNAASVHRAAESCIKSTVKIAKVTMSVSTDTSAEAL
SMILES,EC50 ([2]; read-out: pEC50 (converted)) [µM],Activity [18] [%],EC50 ([1]; read-out: pEC50 (converted)) [µM],also measured
O=C1c2ccc(OS(=O)(=O)c3cccs3)cc2OC2(CCCCC2)N1Cc1ccccc1,> 10,< 80,–,EC50 ([1]; read-out: EC50): 0.11 µM; EC50 ([2]; read-out: EC50): > 10 µM; inhibition [3]: Active; inhibition [4]: Dose-Dependent Effect; Activity [5]: Active; Activity [6]: Active; Activity [7]: Non-Toxic; Activity [8]: 75.4%; Activity [9]: inactive; Activity [10]: <=50%; Activity [11]: <=70%; Activity [12]: inactive; Activity [13]: inactive; Activity [14]: Tde; Activity [15]: 30%; Activity [16]: inactive; Activity [17]: inactive
Cc1ccc(S(=O)(=O)Oc2ccc3c(c2)OC(C)(C)N(Cc2ccc(F)cc2)C3=O)cc1,> 10,< 80,0.195,–
O=C1c2ccc(OS(=O)(=O)c3ccc4c(c3)OCCO4)cc2OC2(CCOCC2)N1Cc1ccccc1,–,< 80,–,–
Cn1cnc(S(=O)(=O)Oc2ccc3c(c2)OC2(CCCCC2)N(Cc2ccccc2)C3=O)c1,> 10,< 80,1,–
COc1cccc(COc2ccc3c(c2)OC(C)(C)N(Cc2ccc(C(C)C)cc2)C3=O)c1,–,< 80,–,pEC50 [1]: inactive
O=C1c2ccc(OS(=O)(=O)c3cccc([N+](=O)[O-])c3)cc2OC2(CCOCC2)N1Cc1ccccc1,> 10,< 80,0.204,–
N#Cc1cccc(S(=O)(=O)Oc2ccc3c(c2)OC2(CCCCC2)N(Cc2ccccc2)C3=O)c1,> 10,< 80,0.355,–
COc1cccc(S(=O)(=O)Oc2ccc3c(c2)OC2(CCCCC2)N(Cc2ccccc2)C3=O)c1,> 10,< 80,0.417,–
CN1C(=O)c2ccc(OS(=O)(=O)c3ccc(Oc4ccccc4)cc3)cc2OC1(C)C,–,< 80,–,–
O=C1c2ccc(OS(=O)(=O)c3ccc([N+](=O)[O-])cc3)cc2OC2(CCOCC2)N1Cc1ccccc1,–,< 80,–,–
Cn1ccc(S(=O)(=O)Oc2ccc3c(c2)OC2(CCCCC2)N(Cc2ccc(C#N)cc2)C3=O)n1,> 10,< 80,0.372,–
CN(C)C(=O)CN1C(=O)c2ccc(OS(=O)(=O)c3ccc(Br)cc3)cc2OC1(C)C,–,< 80,–,–
CC1(C)Oc2cc(OCc3ccc(OC(F)(F)F)cc3)ccc2C(=O)N1Cc1ccc(F)cc1,–,< 80,–,pEC50 [1]: inactive
